In ChEMBL document CHEMBL5376024, “Small molecule WDR5 inhibitors down-regulate lncRNA expression” (RSC Med Chem, 2024):
Activity calls are given as the source filed them. No cut-off for these calls is given here.

Experiments:
Type in all cases: cell-based
U2OS [1] = assay: Inhibition of HOTTIP-WDR5 complex formation in human U2OS cells at 10 uM by in vitro RNA immunoprecipitation assay
How it was run: (§1)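 RIP assay on purified FLAG-WDR5 loaded at 0.2 mg/mL onto anti-FLAG magnetic beads (Buffer C with 0.1% IGEPAL, 0.1% BSA, 10 µg/mL yeast tRNA; 4 °C, 3 h). The beads were then given 1 µg of U-2 OS total RNA (TRIzol) with or without inhibitor, in 0.1% DMSO in RIP buffer (Tris pH 7.5, KCl, EDTA, RNasin), for 1 h at rt. RNA was read by RT-qPCR as percentage enrichment against a 50% input.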

U2OS [2] = assay: Inhibition of HOXC13-AS-WDR5 complex formation in human U2OS cells at 10 uM by in vitro RNA immunoprecipitation assay; how it was run: as §1
MDA-MB-231 [3] = assay: Inhibition of IncRNA-WDR5 complex in human MDA-MB-231 cells assessed as downregulation of HOTTIP expression measured at 10 uM after 1 day by RT-qPCR analysis
How it was run: (§2)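 MDA-MB-231 cells (DMEM, 10% FBS, 37 °C, 5% CO2) were seeded in 12-well plates at 1×10^5 cells/well for 1-day runs or 5×10^4 cells/well for 3-day runs. After one day the medium was replaced with medium holding compound (1, 5 or 10 µM) or 0.1% DMSO blank. Total RNA was extracted with TRIzol and analysed by RT-qPCR. Fold change was calculated by 2^-ΔΔCt against GAPDH and the blank. Values are means of individual bioreplicates ± SD.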

MDA-MB-231 [4] = assay: Inhibition of IncRNA-WDR5 complex in human MDA-MB-231 cells assessed as downregulation of FOXD3-AS1 expression measured at 10 uM after 1 to 3 days by RT-qPCR analysis; conditions: time 1-3 day; how it was run: as §2
MDA-MB-231 [5] = assay: Inhibition of IncRNA-WDR5 complex in human MDA-MB-231 cells assessed as downregulation of HOTTIP expression measured at 10 uM after 3 days by RT-qPCR analysis; conditions: time 3.0 day; how it was run: as §2

SMILES | inhibition (U2OS [1]) | inhibition (U2OS [2]) | inhibition (MDA-MB-231 [3]) | inhibition (MDA-MB-231 [4]) | inhibition (MDA-MB-231 [5])
CN1CCN(c2ccc(-c3cccc(CN4CCOCC4)c3)cc2NC(=O)c2c[nH]c(=O)cc2C(F)(F)F)CC1 | inactive | inactive | Active | – | –
CNC(=O)c1cc(C2(C#N)CCC2)cc(NS(=O)(=O)c2cc(Br)cc(Cl)c2O)c1O | Active | Active | inactive | inactive | Active
